# Measurements reported in ChEMBL document CHEMBL3872205, “Design, synthesis and evaluation of novel potent angiotensin II receptor 1 antagonists” (Eur J Med Chem, 2016).
# Legend:
# [1] = MRT (0 to infinity) in Wistar rat brain at 30 mg/kg, po by HPLC analysis; assay type: ADME, organism-based
# Summary of the method: (§1)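 Male Wistar rats (180 ± 20 g) received a single oral dose of 10, 15 or 30 mg/kg. Tissues were collected at 0, 0.5, 1, 2, 4, 6, 8, 12, 24, 48 and 72 h (n = 6 per point). Samples of 0.25 g were rinsed, then homogenized in saline (0.25 g/1 mL) and centrifuged at 10,000 × g. Supernatant was methanol-extracted, dried under nitrogen at 50 °C and reconstituted in methanol. Analysis was by C18 HPLC (acetonitrile 60% / water 40%, 1.0 mL/min).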
# [2] = AUC (0 to 72 hrs) in Wistar rat brain at 15 mg/kg, po by HPLC analysis; assay type: ADME, organism-based; design: dose 15 mg/kg, time < 72 hr, route oral
# Summary of the method: (§2)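 Wistar rats (180 ± 20 g) were dosed orally at 10, 15 or 30 mg/kg. Heart, liver, spleen, lung, kidney and brain were collected at 0–72 h (n = 6 per point). Tissue was rinsed, blotted and homogenized in saline (0.25 g/1 mL), then spun at 10,000 × g. Supernatant was methanol-extracted, dried under nitrogen at 50 °C, reconstituted in methanol and run on C18 HPLC (acetonitrile 60%/water 40%, 1.0 mL/min).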
# [3] = AUC (0 to 72 hrs) in Wistar rat Heart at 30 mg/kg, po by HPLC analysis; assay type: ADME, organism-based; design: time < 72 hr, dose 30 mg/kg, route oral; summary of the method: as §2
# [4] = MRT (0 to 72 hrs) in Wistar rat Heart at 15 mg/kg, po by HPLC analysis; assay type: ADME, organism-based
# Summary of the method: (§3)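 Tissue distribution in male Wistar rats given oral 10, 15 or 30 mg/kg; heart, liver, spleen, lung, kidney and brain collected predose and 0.5–72 h post-dose (n = 6 per time). Tissue rinsed in saline, homogenised 0.25 g/1 mL saline, methanol extraction, dried under nitrogen, reconstituted in methanol. Analysis by reverse-phase C18 HPLC, acetonitrile/water 60:40, 1.0 mL/min, ambient temperature.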
# [5] = Toxicity in ig dosed ICR mouse assessed as mortality after 2 weeks; assay type: organism-based; details: in vivo, po
# [6] = AUC (0 to 72 hrs) in Wistar rat plasma at 10 mg/kg, po by HPLC analysis; assay type: ADME, organism-based; design: time < 72 hr, dose 10 mg/kg, route oral
# Summary of the method: (§4)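 Male Wistar rats (180 ± 20 g, n = 6 per group) got one oral dose. Heparinized blood was taken by retro-orbital puncture before dosing and at 0.5–72 h. Plasma was spun at 4000 × g, 4 °C, 10 min, spiked with internal standard and protein-precipitated with acetonitrile. Analysis was reverse-phase C18 HPLC (0.02 mol/L KH2PO4 55%/acetonitrile 45%, 1.0 mL/min). Calibration used 0.1–10 µg/mL, peak-height ratio, weighting concentration^-2.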
# [7] = Cmax in Wistar rat heart at 30 mg/kg, po by HPLC analysis; assay type: ADME, organism-based; design: dose 30 mg/kg, route oral; summary of the method: as §3
# [8] = MRT (0 to 72 hrs) in Wistar rat plasma at 10 mg/kg, po by HPLC analysis; assay type: ADME, organism-based
# Summary of the method: (§5)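 Male Wistar rats (180 ± 20 g), 6 per dose group, each given a single oral dose. Blood was drawn by retro-orbital puncture into heparin at predose and at 0.5, 1, 2, 4, 6, 8, 12, 24, 48 and 72 h, then spun at 4000 × g and 4 °C. Plasma with internal standard was acetonitrile-precipitated, filtered and run on reverse-phase C18 HPLC (0.02 mol/L KH2PO4 55% / acetonitrile 45%, 1.0 mL/min). Calibration standards were 0.1–10 µg/mL, fitted by peak-height ratio with 1/conc² weighting.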
# [9] = MRT (0 to infinity) in Wistar rat brain at 15 mg/kg, po by HPLC analysis; assay type: ADME, organism-based; summary of the method: as §1
# [10] = Cmax in Wistar rat brain at 10 mg/kg, po by HPLC analysis; assay type: ADME, organism-based; design: dose 10 mg/kg, route oral; summary of the method: as §2
# [11] = AUC (0 to 72 hrs) in Wistar rat brain at 30 mg/kg, po by HPLC analysis; assay type: ADME, organism-based; design: dose 30 mg/kg, time < 72 hr, route oral; summary of the method: as §2
# [12] = Tmax in Wistar rat spleen at 15 mg/kg, po by HPLC analysis; assay type: ADME, organism-based
# [13] = AUC (0 to 72 hrs) in Wistar rat spleen at 30 mg/kg, po by HPLC analysis; assay type: ADME, organism-based; design: dose 30 mg/kg, time < 72 hr, route oral; summary of the method: as §2
# [14] = MRT (0 to infinity) in Wistar rat Heart at 15 mg/kg, po by HPLC analysis; assay type: ADME, organism-based; summary of the method: as §1
# [15] = AUC (0 to 72 hrs) in Wistar rat plasma at 30 mg/kg, po by HPLC analysis; assay type: ADME, organism-based; design: time < 72 hr, dose 30 mg/kg, route oral; summary of the method: as §4
# [16] = MRT (0 to infinity) in Wistar rat plasma at 15 mg/kg, po by HPLC analysis; assay type: ADME, organism-based; summary of the method: as §5
# [17] = AUC (0 to infinity) in Wistar rat spleen at 30 mg/kg, po by HPLC analysis; assay type: ADME, organism-based; design: dose 30 mg/kg, route oral, time infinity; summary of the method: as §2
# [18] = AUC (0 to 72 hrs) in Wistar rat lung at 15 mg/kg, po by HPLC analysis; assay type: ADME, organism-based; design: dose 15 mg/kg, time < 72 hr, route oral; summary of the method: as §2
# Mus musculus = assay: Toxicity in ICR mouse assessed as untoward reaction at 1200 mg/kg, po after 2 weeks; assay type: organism-based; details: in vivo, 336 h
# [19] = Tmax in Wistar rat lung at 10 mg/kg, po by HPLC analysis; assay type: ADME, organism-based; summary of the method: as §1
# [20] = MRT (0 to 72 hrs) in Wistar rat liver at 10 mg/kg, po by HPLC analysis; assay type: ADME, organism-based; summary of the method: as §3
# [21] = Tmax in Wistar rat Heart at 30 mg/kg, po by HPLC analysis; assay type: ADME, organism-based; summary of the method: as §1
# [22] = Cmax in Wistar rat liver at 15 mg/kg, po by HPLC analysis; assay type: ADME, organism-based; design: dose 15 mg/kg, route oral; summary of the method: as §3
# [23] = AUC (0 to infinity) in Wistar rat kidney at 30 mg/kg, po by HPLC analysis; assay type: ADME, organism-based; design: dose 30 mg/kg, route oral, time infinity; summary of the method: as §2
# [24] = AUC (0 to 72 hrs) in Wistar rat Heart at 10 mg/kg, po by HPLC analysis; assay type: ADME, organism-based; design: time < 72 hr, dose 10 mg/kg, route oral; summary of the method: as §2
# [25] = Tmax in Wistar rat spleen at 30 mg/kg, po by HPLC analysis; assay type: ADME, organism-based
# [26] = AUC (0 to infinity) in Wistar rat liver at 10 mg/kg, po by HPLC analysis; assay type: ADME, organism-based; design: dose 10 mg/kg, route oral, time infinity; summary of the method: as §2
# [27] = AUC (0 to infinity) in Wistar rat plasma at 30 mg/kg, po by HPLC analysis; assay type: ADME, organism-based; design: dose 30 mg/kg, route oral, time infinity; summary of the method: as §4
# [28] = MRT (0 to infinity) in Wistar rat kidney at 15 mg/kg, po by HPLC analysis; assay type: ADME, organism-based; summary of the method: as §1
# [29] = AUC (0 to infinity) in Wistar rat kidney at 10 mg/kg, po by HPLC analysis; assay type: ADME, organism-based; design: dose 10 mg/kg, time infinity, route oral; summary of the method: as §2
# [30] = AUC (0 to 72 hrs) in Wistar rat lung at 10 mg/kg, po by HPLC analysis; assay type: ADME, organism-based; design: time < 72 hr, dose 10 mg/kg, route oral; summary of the method: as §2
# [31] = AUC (0 to infinity) in Wistar rat kidney at 15 mg/kg, po by HPLC analysis; assay type: ADME, organism-based; design: dose 15 mg/kg, time infinity, route oral; summary of the method: as §2
# [32] = Tmax in Wistar rat kidney at 10 mg/kg, po by HPLC analysis; assay type: ADME, organism-based; summary of the method: as §1
# [33] = Cmax in Wistar rat kidney at 15 mg/kg, po by HPLC analysis; assay type: ADME, organism-based; design: dose 15 mg/kg, route oral; summary of the method: as §3
# [34] = Half life in Wistar rat Heart at 15 mg/kg, po by HPLC analysis; assay type: ADME, organism-based; summary of the method: as §3
# [35] = AUC (0 to infinity) in Wistar rat Heart at 15 mg/kg, po by HPLC analysis; assay type: ADME, organism-based; design: dose 15 mg/kg, time infinity, route oral; summary of the method: as §2
compound,measurement,setting,value
CCCCC1=NC2(CCCC2)C(=O)N1Cc1ccc2c(ccn2-c2ccccc2-c2nnn[nH]2)c1,MRT inf,[1],9.02 h
same,AUC(0-t) at 72 h,[2],1180 ng·h/mL
same,AUC(0-t) at 72 h,[3],7360 ng·h/mL
same,MRT last,[4],16.9 h
same,LD50 at 336 h,[5],1550 mg/kg
same,AUC(0-t) at 72 h,[6],6110 ng·h/mL
same,Cmax,[7],401 ng/mL
same,MRT last,[8],7.87 h
same,MRT inf,[9],11.6 h
same,Cmax,[10],37.2 ng/mL
same,AUC(0-t) at 72 h,[11],1790 ng·h/mL
same,Tmax,[12],1.5 h
same,AUC(0-t) at 72 h,[13],18900 ng·h/mL
same,MRT inf,[14],23.9 h
same,AUC(0-t) at 72 h,[15],89500 ng·h/mL
same,MRT inf,[16],13.7 h
same,AUC(0-inf),[17],21000 ng·h/mL
same,AUC(0-t) at 72 h,[18],1350 ng·h/mL
same,Activity,Mus musculus,Non-Toxic
same,Tmax,[19],2 h
same,MRT last,[20],4.93 h
same,Tmax,[21],4.8 h
same,Cmax,[22],1230 ng/mL
same,AUC(0-inf),[23],29400 ng·h/mL
same,AUC(0-t) at 72 h,[24],825 ng·h/mL
same,Tmax,[25],2 h
same,AUC(0-inf),[26],3320 ng·h/mL
same,AUC(0-inf),[27],88800 ng·h/mL
same,MRT inf,[28],29.4 h
same,AUC(0-inf),[29],10800 ng·h/mL
same,AUC(0-t) at 72 h,[30],745 ng·h/mL
same,AUC(0-inf),[31],7690 ng·h/mL
same,Tmax,[32],1.17 h
same,Cmax,[33],210 ng/mL
same,half-life,[34],15.8 h
same,AUC(0-inf),[35],6700 ng·h/mL
